Reference: ChEMBL document CHEMBL1125107, “Cephalosporin 3'-quinolone esters with a dual mode of action” (J Med Chem, 1990)
≈ marks a conversion by molar mass, not a printed value.

Columns and labels:
Type in all cases: functional
Streptococcus pyogenes [1] = experiment: Minimum inhibitory concentration against Streptococcus pyogenes 4
Procedure, shortened: (§1)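 Broth MIC determination: serial 2-fold dilutions in Mueller-Hinton broth by standard methodology; the lowest concentration inhibiting growth is reported as the MIC, in nmol/mL.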

Staphylococcus aureus [2] = experiment: Evaluated for the minimum inhibitory concentration against Staphylococcus aureus 1059B ( inducible, high level beta-lactamase producer)
Procedure, shortened: (§2)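 Serial 2-fold broth dilution in Mueller-Hinton broth, run by standard methodology; read-out is the minimum inhibitory concentration (MIC).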

Streptococcus pneumoniae [3] = experiment: Minimum inhibitory concentration against Streptococcus pneumoniae 6301; procedure, shortened: as §1
Pseudomonas aeruginosa [4] = experiment: Evaluated for the minimum inhibitory concentration against Pseudomonas aeruginosa 18S/H (Class Id beta-lactamase overproducer)
Procedure, shortened: (§3)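 MIC by serial 2-fold dilution in Mueller-Hinton broth; results given as minimum inhibitory concentrations (nmol/mL).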

Pseudomonas aeruginosa [5] = experiment: Minimum inhibitory concentration against Pseudomonas aeruginosa ATCC 27853; procedure, shortened: as §1
Staphylococcus aureus [6] = experiment: Minimum inhibitory concentration against Staphylococcus aureus 95 (Methicillin-resistant, high-level beta-lactamase producer); procedure, shortened: as §2
Proteus vulgaris [7] = experiment: Minimum inhibitory concentration against Proteus vulgaris 1028 BC (Class Ic beta-lactamase overproducer); procedure, shortened: as §1
Pseudomonas aeruginosa [8] = experiment: Evaluated for the minimum inhibitory concentration against Pseudomonas aeruginosa 18S/H ( Class Id beta-lactamase overproducer); procedure, shortened: as §3
Proteus vulgaris [9] = experiment: Evaluated for the minimum inhibitory concentration against Proteus vulgaris 1028 BC; procedure, shortened: as §2
Escherichia coli [10] = experiment: Evaluated for the minimum inhibitory concentration against Escherichia coli TEM-1; procedure, shortened: as §2
Enterobacter cloacae [11] = experiment: Evaluated for the minimum inhibitory concentration against Enterobacter cloacae P99; procedure, shortened: as §2
Proteus vulgaris [12] = experiment: Evaluated for the minimum inhibitory concentration against Proteus vulgaris 1028 BC (Class Ic beta-lactamase overproducer; procedure, shortened: as §3
Citrobacter freundii = experiment: In vitro antibacterial activity was determined against Citrobacter freundii BS-16; procedure, shortened: as §3
Streptococcus pneumoniae [13] = experiment: In vitro antibacterial activity was determined against Streptococcus pneumoniae 6301; procedure, shortened: as §1
Enterococcus faecalis = experiment: In vitro antibacterial activity was determined against Enterococcus faecalis ATCC 29212; procedure, shortened: as §3
Staphylococcus aureus [14] = experiment: In vitro antibacterial activity was determined against Staphylococcus aureus 95 (Methicillin-resistant, high-level beta-lactamase producer); procedure, shortened: as §2
Serratia marcescens = experiment: In vitro antibacterial activity was determined against Serratia marcescens 1071; procedure, shortened: as §1
Escherichia coli [15] = experiment: In vitro antibacterial activity was determined against Escherichia coli TEM-1 (TEM-1 (class IIIa) beta-lactamase producer); procedure, shortened: as §3
Staphylococcus aureus [16] = experiment: In vitro antibacterial activity was determined against Staphylococcus aureus 1059B ( inducible, high level beta-lactamase producer); procedure, shortened: as §1
Pseudomonas aeruginosa [17] = experiment: In vitro antibacterial activity was determined against Pseudomonas aeruginosa 18S/H ( Class Id beta-lactamase overproducer); procedure, shortened: as §1
Escherichia coli [18] = experiment: In vitro antibacterial activity was determined against Escherichia coli UB 1005; procedure, shortened: as §3
Pseudomonas aeruginosa [19] = experiment: In vitro antibacterial activity was determined against Pseudomonas aeruginosa ATCC 27853; procedure, shortened: as §1
Streptococcus pyogenes [20] = experiment: In vitro antibacterial activity was determined against Streptococcus pyogenes 4; procedure, shortened: as §1
Enterobacter cloacae [21] = experiment: In vitro antibacterial activity was determined against Enterobacter cloacae P99; procedure, shortened: as §3
Proteus vulgaris [22] = experiment: In vitro antibacterial activity was determined against Proteus vulgaris 1028 BC ( Class Ic beta-lactamase overproducer; procedure, shortened: as §3
Staphylococcus aureus [23] = experiment: In vitro antibacterial activity was determined against Staphylococcus aureus ATCC 29213 ( inducible, low level beta-lactamase producer); procedure, shortened: as §1
Proteus mirabilis = experiment: In vitro antibacterial activity was determined against Proteus mirabilis 90; procedure, shortened: as §3
Pseudomonas aeruginosa [24] = experiment: Evaluated for the minimum inhibitory concentration against Pseudomonas aeruginosa ATCC 27853; procedure, shortened: as §3
Escherichia coli [25] = experiment: Evaluated for the minimum inhibitory concentration against Escherichia coli UB 1005; procedure, shortened: as §3
Staphylococcus aureus [26] = experiment: Evaluated for the minimum inhibitory concentration against Staphylococcus aureus 95 (Methicillin-resistant, high-level beta-lactamase producer); procedure, shortened: as §2

## CCn1cc(C(=O)OCC2=C(C(=O)O)N3C(=O)[C@@H](NC(=O)COc4ccccc4)C3SC2)c(=O)c2cc(F)c(N3CCSCC3)cc21 (stereo partly specified)
Streptococcus pyogenes [1]
  MIC: 4 µg/mL (≈ 5.86 µM)
Staphylococcus aureus [2]
  MIC: 0.25 µg/mL (≈ 0.366 µM)
Streptococcus pneumoniae [3]
  MIC: 2 µg/mL (≈ 2.93 µM)
Pseudomonas aeruginosa [4]
  MIC: 64 µg/mL (≈ 93.7 µM)
Pseudomonas aeruginosa [5]
  MIC: 128 µg/mL (≈ 187 µM)
Staphylococcus aureus [6]
  MIC: 0.5 µg/mL (≈ 0.732 µM)
Proteus vulgaris [7]
  MIC: 1 µg/mL (≈ 1.46 µM)

## CCn1cc(C(=O)O)c(=O)c2cc3c(cc21)OCO3 [OXOLINIC ACID]
Streptococcus pyogenes [1]
  MIC: > 128 µg/mL
Pseudomonas aeruginosa [8]
  MIC: 4 µg/mL (≈ 15.3 µM)
Streptococcus pneumoniae [3]
  MIC: > 128 µg/mL
Proteus vulgaris [9]
  MIC: 0.063 µg/mL (≈ 0.241 µM)
Pseudomonas aeruginosa [5]
  MIC: 64 µg/mL (≈ 245 µM)
Staphylococcus aureus [6]
  MIC: 2 µg/mL (≈ 7.66 µM)
Escherichia coli [10]
  MIC: 0.25 µg/mL (≈ 0.957 µM)
Enterobacter cloacae [11]
  MIC: 0.5 µg/mL (≈ 1.91 µM)

## CCn1cc(C(=O)O)c(=O)c2ccc(C)nc21 [NALIDIXIC ACID]
Streptococcus pyogenes [1]
  MIC: 128 µg/mL (≈ 551 µM)
Streptococcus pneumoniae [3]
  MIC: 128 µg/mL (≈ 551 µM)
Pseudomonas aeruginosa [4]
  MIC: 32 µg/mL (≈ 138 µM)
Pseudomonas aeruginosa [5]
  MIC: 128 µg/mL (≈ 551 µM)
Staphylococcus aureus [6]
  MIC: 8 µg/mL (≈ 34.4 µM)
Escherichia coli [10]
  MIC: 4 µg/mL (≈ 17.2 µM)
Proteus vulgaris [7]
  MIC: 2 µg/mL (≈ 8.61 µM)

## CCn1cc(C(=O)OCC2=C(C(=O)O)N3C(=O)[C@@H](NC(=O)COc4ccccc4)C3SC2)c(=O)c2cc(F)c(N3CCCC3)cc21 (stereo partly specified)
Streptococcus pneumoniae [3]
  MIC: < 0.008 µg/mL
Pseudomonas aeruginosa [4]
  MIC: 32 µg/mL (≈ 49.2 µM)
Pseudomonas aeruginosa [5]
  MIC: > 128 µg/mL
Proteus vulgaris [12]
  MIC: 32 µg/mL (≈ 49.2 µM)
Staphylococcus aureus [6]
  MIC: 0.5 µg/mL (≈ 0.768 µM)

## CC(=O)OCC1=C(C(=O)O)N2C(=O)[C@@H](NC(=O)COc3ccccc3)C2SC1 (stereo partly specified)
Citrobacter freundii
  MIC: > 128 µg/mL
Streptococcus pneumoniae [13]
  MIC: 0.25 µg/mL (≈ 0.615 µM)
Enterococcus faecalis
  MIC: 64 µg/mL (≈ 157 µM)
Staphylococcus aureus [14]
  MIC: > 128 µg/mL
Serratia marcescens
  MIC: > 128 µg/mL
Escherichia coli [15]
  MIC: > 128 µg/mL
Staphylococcus aureus [16]
  MIC: 0.25 µg/mL (≈ 0.615 µM)
Pseudomonas aeruginosa [17]
  MIC: > 128 µg/mL
Escherichia coli [18]
  MIC: 64 µg/mL (≈ 157 µM)
Pseudomonas aeruginosa [19]
  MIC: > 128 µg/mL
Streptococcus pyogenes [20]
  MIC: 0.063 µg/mL (≈ 0.155 µM)
Enterobacter cloacae [21]
  MIC: > 128 µg/mL
Proteus vulgaris [22]
  MIC: > 128 µg/mL
Staphylococcus aureus [23]
  MIC: 0.5 µg/mL (≈ 1.23 µM)
Proteus mirabilis
  MIC: 64 µg/mL (≈ 157 µM)

## CCN1CCN(C(=O)NC(C(=O)N[C@@H]2C(=O)N3C(C(=O)O)=C(COC(=O)c4cn(CC)c5cc(N6CCSCC6)c(F)cc5c4=O)CSC23)c2ccccc2)C(=O)C1=O (stereo partly specified)
Streptococcus pyogenes [1]
  MIC: 0.016 µg/mL (≈ 0.0188 µM)
Pseudomonas aeruginosa [8]
  MIC: 32 µg/mL (≈ 37.7 µM)
Streptococcus pneumoniae [3]
  MIC: 0.125 µg/mL (≈ 0.147 µM)
Pseudomonas aeruginosa [24]
  MIC: 64 µg/mL (≈ 75.3 µM)
Staphylococcus aureus [6]
  MIC: 1 µg/mL (≈ 1.18 µM)
Proteus vulgaris [7]
  MIC: 64 µg/mL (≈ 75.3 µM)

## CCn1cc(C(=O)O)c(=O)c2cc(F)c(N3CCCC3)cc21
Pseudomonas aeruginosa [8]
  MIC: 128 µg/mL (≈ 421 µM)
Streptococcus pneumoniae [3]
  MIC: > 128 µg/mL
Pseudomonas aeruginosa [5]
  MIC: > 128 µg/mL
Proteus vulgaris [12]
  MIC: 1 µg/mL (≈ 3.29 µM)
Staphylococcus aureus [6]
  MIC: 0.063 µg/mL (≈ 0.207 µM)

## CCn1cc(C(=O)OCC2=C(C(=O)O)N3C(=O)[C@@H](NC(=O)/C(=N/OC)c4csc(N)n4)C3SC2)c(=O)c2cc(F)c(N3CCSCC3)cc21 (stereo partly specified)
Streptococcus pyogenes [1]
  MIC: < 0.008 µg/mL
Streptococcus pneumoniae [3]
  MIC: 0.016 µg/mL (≈ 0.0219 µM)
Pseudomonas aeruginosa [4]
  MIC: 8 µg/mL (≈ 10.9 µM)
Pseudomonas aeruginosa [5]
  MIC: 128 µg/mL (≈ 175 µM)
Proteus vulgaris [12]
  MIC: 2 µg/mL (≈ 2.73 µM)
Staphylococcus aureus [6]
  MIC: 0.5 µg/mL (≈ 0.683 µM)
Escherichia coli [25]
  MIC: 1 µg/mL (≈ 1.37 µM)

## CCn1cc(C(=O)OCC2=C(C(=O)O)N3C(=O)[C@@H](NC(=O)COc4ccccc4)C3SC2)c(=O)c2cc(F)c(-n3cccc3)cc21 (stereo partly specified)
Streptococcus pyogenes [1]
  MIC: 2 µg/mL (≈ 3.09 µM)
Streptococcus pneumoniae [3]
  MIC: 2 µg/mL (≈ 3.09 µM)
Pseudomonas aeruginosa [4]
  MIC: 128 µg/mL (≈ 198 µM)
Pseudomonas aeruginosa [5]
  MIC: > 128 µg/mL
Staphylococcus aureus [6]
  MIC: 0.5 µg/mL (≈ 0.773 µM)
Proteus vulgaris [7]
  MIC: 16 µg/mL (≈ 24.7 µM)

## CN1CCN(c2c(F)cc3c(=O)c(C(=O)OCC4=C(C(=O)O)N5C(=O)[C@@H](NC(=O)/C(=N/OCC(=O)O)c6csc(N)n6)C5SC4)cn(CCF)c3c2F)CC1 (stereo partly specified)
Streptococcus pyogenes [1]
  MIC: 0.5 µg/mL (≈ 0.618 µM)
Pseudomonas aeruginosa [8]
  MIC: 4 µg/mL (≈ 4.95 µM)
Streptococcus pneumoniae [3]
  MIC: 0.5 µg/mL (≈ 0.618 µM)
Pseudomonas aeruginosa [5]
  MIC: 32 µg/mL (≈ 39.6 µM)
Staphylococcus aureus [26]
  MIC: 1 µg/mL (≈ 1.24 µM)
Proteus vulgaris [12]
  MIC: 0.25 µg/mL (≈ 0.309 µM)

## CCn1cc(C(=O)OCC2=C(C(=O)O)N3C(=O)[C@@H](NC(=O)Cc4cccs4)C3SC2)c(=O)c2cc(F)c(N3CCN(C=O)CC3)cc21 (stereo partly specified)
Streptococcus pneumoniae [3]
  MIC: 0.063 µg/mL (≈ 0.0921 µM)
Pseudomonas aeruginosa [4]
  MIC: 16 µg/mL (≈ 23.4 µM)
Pseudomonas aeruginosa [5]
  MIC: > 128 µg/mL
Staphylococcus aureus [6]
  MIC: 4 µg/mL (≈ 5.85 µM)
Proteus vulgaris [7]
  MIC: 4 µg/mL (≈ 5.85 µM)

## CCn1cc(C(=O)OCC2=C(C(=O)O)N3C(=O)[C@@H](NC(=O)/C(=N/OC)c4csc(N)n4)C3SC2)c(=O)c2ccc(C)nc21 (stereo partly specified)
Pseudomonas aeruginosa [4]
  MIC: 64 µg/mL (≈ 102 µM)
Pseudomonas aeruginosa [5]
  MIC: > 128 µg/mL
Staphylococcus aureus [6]
  MIC: 8 µg/mL (≈ 12.7 µM)
Proteus vulgaris [7]
  MIC: 4 µg/mL (≈ 6.37 µM)
